Measurements taken from ChEMBL document CHEMBL3286113, “New potent antibacterial oxazolidinone (MRX-I) with an improved class safety profile” (J Med Chem, 2014).
Values after ≈ are worked out from the molar mass of the structure shown.

Key:
[1] = Cmax in fasted human at 600 mg, po administered as single dose; format: ADME, organism-based; design: dose 600 mg, route oral; settings: in vivo
Procedure, shortened: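 Healthy volunteers (12; six of each sex) in a three-period Latin-square crossover. Each received single oral doses of 300, 600 and 900 mg under fasting conditions, with a 1-week washout between doses. Parameters from a noncompartmental model.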

[2] = AUC (0 to infinity) in fasted human at 600 mg, po administered as single dose; format: ADME, organism-based; design: dose 600 mg, route oral, time infinity; settings: plasma
Procedure, shortened: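 Single-dose, three-period Latin-square crossover in 12 healthy volunteers (6 of each gender). Each received single oral 300, 600 and 900 mg doses under fasting conditions, with a 1-week washout between doses. PK parameters, including AUC0−inf, came from a noncompartmental model.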

[3] = Cmax in human at 800 mg, po administered as single dose with meal measured on day 1; format: ADME, organism-based; design: dose 800 mg, route oral; settings: in vivo
Procedure, shortened: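 Randomized, double-blind, placebo-controlled multiple-dose study in 32 healthy subjects, half male and half female. Each dose was taken with a meal, at 600 or 800 mg, 28 doses over 15 days. A single dose on days 1 and 15 gave full PK; BID (Q12h) dosing ran on days 2–14.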

[4] = AUC (0 to 24 hrs) in human at 800 mg, po administered as single dose with meal measured on day 15; format: ADME, organism-based; design: dose 800 mg, time < 24 hr, route oral; settings: plasma
Procedure, shortened: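 Randomized, double-blind, placebo-controlled multiple-dose study in 32 healthy subjects (half male, half female). Subjects took 28 oral doses of 600 or 800 mg over 15 days, each with a meal. A single dose was given on days 1 and 15 for full PK, and doses were given Q12h from day 2 to day 14. AUC0−24 was measured on days 1 and 15.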

[5] = system: Homo sapiens; assay: Toxicity in human assessed as change in platelet count at 600 to 800 mg, po administered as single dose with meal on day 1 and day 15 followed by bid with meal on day 2 to day 14 measured during compound treatment; format: organism-based; settings: in vivo
[6] = species on record: Rattus norvegicus; assay: Drug uptake in rat measured over 7 days; format: ADME, organism-based; settings: in vivo, 168 h
[7] = species on record: Canis familiaris; assay: Drug uptake in dog measured over 7 days; format: ADME, organism-based, Canis lupus familiaris; settings: in vivo, 168 h
[8] = system: Rattus norvegicus; assay: Toxicity in female rat assessed as effect on hematocrit level at 20 mg/kg/day, po bid administered for 4 weeks (reference value: 39.08%); format: organism-based; design: route oral; settings: in vivo, 672 h
[9] = system: Rattus norvegicus; assay: Toxicity in female rat assessed as effect on mean corpuscular volume at 20 mg/kg/day, po bid administered for 4 weeks (reference value: 53.72 fL); format: organism-based; design: route oral; settings: in vivo, 672 h
[10] = system: Rattus norvegicus; assay: Toxicity in female rat assessed as effect on mean corpuscular hemoglobin level at 20 mg/kg/day, po bid administered for 4 weeks (reference value: 19.5 pg); format: organism-based; design: route oral; settings: in vivo, 672 h
[11] = system: Rattus norvegicus; assay: Toxicity in female rat assessed as effect on hemoglobin level at 100 mg/kg/day, po bid administered for 4 weeks (reference value: 141.8 g/L); format: organism-based; design: route oral; settings: in vivo, 672 h
[12] = system: Rattus norvegicus; assay: Toxicity in female rat assessed as effect on mean corpuscular hemoglobin level at 100 mg/kg/day, po bid administered for 4 weeks (reference value: 19.5 pg); format: organism-based; design: route oral; settings: in vivo, 672 h
[13] = system: Rattus norvegicus; assay: Toxicity in female rat assessed as effect on reticulocyte count at 100 mg/kg/day, po bid administered for 4 weeks (reference value: 1.48%); format: organism-based; design: route oral; settings: in vivo, 672 h
[14] = system: Rattus norvegicus; assay: Toxicity in female rat assessed as effect on hemoglobin level at 200 to 300 mg/kg/day, po bid administered for 4 weeks (reference value: 141.8 g/L); format: organism-based; design: route oral; settings: in vivo, 672 h
[15] = system: Rattus norvegicus; assay: Toxicity in female rat assessed as effect on mean corpuscular volume at 200 to 300 mg/kg/day, po bid administered for 4 weeks (reference value: 53.72 fL); format: organism-based; design: route oral; settings: in vivo, 672 h
[16] = system: Rattus norvegicus; assay: Toxicity in female rat assessed as change in bone marrow at 200 to 300 mg/kg/day, po bid administered for 4 weeks; format: organism-based; design: route oral; settings: in vivo, 672 h
Procedure, shortened: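 Rats given the drug orally twice daily for 4 weeks, 10 rats per gender per group. Doses were 20, 100 and 200/300 mg/kg/day, with the top dose raised from 200 to 300 on day 15. Linezolid comparator at 100 and 200 mg/kg/day. Followed by a 4-week recovery. Mortality, body weight, hematology and bone marrow examined. TK blood sampled on days 1, 14 and 28.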

[17] = Clastogenicity in CHL cells assessed as induction of structural chromosomal aberration at 25 to 200 ug/mL measured over 24 hrs in presence of metabolic activation; format: toxicity, cell-based, Cricetulus griseus; settings: chinese hamster
Procedure, shortened: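 Chinese hamster lung cells scored for structural chromosome aberrations with or without metabolic activation. Exposure was 50–400 μg/mL over 6 h, or 25–200 μg/mL over 24 h.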

[18] = system: Homo sapiens; assay: Toxicity in fasted human at 50 to 1800 mg, po; format: organism-based; settings: in vivo
Procedure, shortened: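 Randomized, double-blind, placebo-controlled single ascending dose study in healthy Chinese subjects under fasting conditions. Eight groups received single oral doses of 50, 100, 200, 400, 800, 1200, 1600 or 1800 mg, with tolerability assessed.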

[19] = Myelosuppression activity against human CD34-positive blood stem/progenitor cells assessed as growth inhibition after 9 to 10 days by CellTiter-Glo luminescent assay
[20] = system: Enterococcus faecalis; assay: Bacteriostatic activity against vancomycin-sensitive Enterococcus faecalis; format: functional
[21] = system: Enterococcus faecium; assay: Bacteriostatic activity against vancomycin-resistant Enterococcus faecium; format: functional
[22] = system: Streptococcus agalactiae; assay: Antibacterial activity against Streptococcus agalactiae; format: functional
[23] = system: Streptococcus anginosus; assay: Antibacterial activity against Streptococcus anginosus; format: functional
[24] = system: Streptococcus pneumoniae; assay: Antibacterial activity against Streptococcus pneumoniae assessed as time required for growth inhibition; format: functional
[25] = system: Staphylococcus aureus; assay: Antibacterial activity against Staphylococcus aureus measured after 6 serial passages; format: functional
[26] = system: Streptococcus pyogenes; assay: Antibacterial activity against Streptococcus pyogenes isolate 556 in po dosed mouse systemic infection model; format: functional; settings: isolate 556, po
[27] = system: Staphylococcus aureus; assay: Antibacterial activity against methicillin-sensitive Staphylococcus aureus ATCC 29213 in mouse thigh infection model assessed as reduction of log10 CFU per thigh at 10 mg/kg, po; format: functional
Procedure, shortened: (§1)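 Mouse thigh infection with S. aureus ATCC29213 (MSSA), 10 animals per dosing group. Oral doses were 5, 10, 20, 40 and 80 mg/kg. The read-out was log CFU per thigh after treatment, and the reduction (ΔLogCFU/thigh) was reported.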

[28] = system: Staphylococcus aureus; assay: Antibacterial activity against methicillin-sensitive Staphylococcus aureus ATCC 29213 in mouse thigh infection model assessed as reduction of log10 CFU per thigh at 40 mg/kg, po; format: functional; procedure, shortened: as §1
[29] = system: Staphylococcus aureus; assay: Antibacterial activity against methicillin-resistant Staphylococcus aureus isolate 0605 in po dosed mouse thigh infection model; format: functional, organism-based; settings: Thigh muscle
[30] = system: Rattus norvegicus; assay: Dose normalized Cmax in po dosed rat; format: ADME, organism-based; settings: in vivo
[31] = system: Canis familiaris; assay: Dose normalized Cmax in po dosed dog; format: ADME, organism-based, Canis lupus familiaris; settings: in vivo
[32] = system: Mus musculus; assay: Dose normalized AUC (0 to t) in po dosed mouse; format: ADME, organism-based; settings: in vivo
[33] = system: Rattus norvegicus; assay: Dose normalized AUC (0 to t) in po dosed rat; format: ADME, organism-based; settings: in vivo
[34] = Cmax in female rat at 45 mg/kg, po; format: ADME, organism-based; design: dose 45 mg/kg, route oral; settings: in vivo
[35] = Half life in male rat at 5 mg/kg, po; format: ADME, organism-based; design: dose 5 mg/kg, route oral; settings: in vivo

O=C1C=CN(c2c(F)cc(N3C[C@H](CNc4ccon4)OC3=O)c(F)c2F)CC1 [CONTEZOLID]
Cmax [1]: 12200 ng/mL | AUC(0-inf) [2]: 48300 ng·h/mL | Cmax [3]: 27800 ng/mL | AUC(0-t) at 24 h [4]: 90400 ng·h/mL | Activity [5]: Non-toxic | Drug uptake [6]: Not Active | Drug uptake [7]: Not Active | Activity [8]: 37.16% | Activity [9]: 54.52 fL | Activity [10]: 20.2 pg | Activity [11]: 134.8 g/L | Activity [12]: 20.28 pg | Activity [13]: 1.46% | Activity [14]: 117.6 g/L | Activity [15]: 53.02 fL | Activity [16]: Toxic | Activity [17]: Non-toxic | Activity [18]: Non-toxic | IC50 [19]: 15.7 µg/mL (≈ 38.4 µM) | MIC50 [20]: 1 µg/mL (≈ 2.45 µM) | MIC90 [20]: 1 µg/mL (≈ 2.45 µM) | MIC [21]: 1 µg/mL (≈ 2.45 µM) | MIC50 [21]: 1 µg/mL (≈ 2.45 µM) | MIC90 [21]: 1 µg/mL (≈ 2.45 µM) | MIC50 [22]: 1 µg/mL (≈ 2.45 µM) | MIC90 [22]: 1 µg/mL (≈ 2.45 µM) | MIC50 [23]: 0.5 µg/mL (≈ 1.22 µM) | MIC90 [23]: 1 µg/mL (≈ 2.45 µM) | Time [24]: 1.8 h | MIC [25]: 2 µg/mL (≈ 4.9 µM) | ED50 [26]: 8.9 mg/kg | deltalog10CFU [27]: 3.29 | deltalog10CFU [28]: 3.42 | Activity [29]: Dose-dependent effect | Cmax/dose [30]: 1065 ng/mL/(mg/kg) | Cmax/dose [31]: 259 ng/mL/(mg/kg) | AUCt/dose [32]: 1654 ng·h/mL/mg/kg | AUCt/dose [33]: 3703 ng·h/mL/mg/kg | Cmax [34]: 50000 ng/mL | half-life [35]: 1.08 h
